# High-throughput results: PubChem BioAssay, The Scripps Research Institute Molecular Screening Center
# GALR2 blocker: GALR2 (human) receptor antagonism; O43603; GALR2-expressing cells, antagonist mode; inhibition, % at 4 µM; 140,000 tested, 0.39% active; AID 828;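 further: cells stimulated with galanin 1-16 at roughly its EC80; 0% = agonist challenge control and 100% = basal control without agonist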
# Target sequence (O43603 whole entry, looked up): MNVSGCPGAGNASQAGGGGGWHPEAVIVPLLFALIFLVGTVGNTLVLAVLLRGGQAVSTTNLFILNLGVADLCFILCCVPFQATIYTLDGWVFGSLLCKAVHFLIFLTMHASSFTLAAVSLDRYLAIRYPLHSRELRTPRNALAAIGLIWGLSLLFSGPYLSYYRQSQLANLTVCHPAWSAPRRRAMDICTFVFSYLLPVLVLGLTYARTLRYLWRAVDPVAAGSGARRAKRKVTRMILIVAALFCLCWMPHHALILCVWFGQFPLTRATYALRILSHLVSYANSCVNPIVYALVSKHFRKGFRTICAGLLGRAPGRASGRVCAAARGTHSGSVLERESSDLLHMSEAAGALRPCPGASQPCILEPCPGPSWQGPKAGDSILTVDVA
# S1P2 blocker: blocks the human S1P2 receptor; O95136; cell-based S1P2 antagonist assay, inhibition at 5 uM; inhibition, % at 5 µM; 97,000 tested, 0.21% active; in the data active means inhibition above about 45%;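 further: CRE beta-lactamase reporter cells expressing human S1P2 stimulated with S1P; 0% = agonist at EC80 alone and 100% = agonist plus reference antagonist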
# Rev-RRE block: disrupts HIV-1 Rev binding to RRE RNA. AID 704. P05866. inhibition, % at 8 µM. Rev peptide-RRE RNA binding, FRET. 97,000 tested, 0.79% active;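 active means inhibition above the screen-wide mean plus 3 SD, cut at about 35% in these data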;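 further: 0% = median DMSO wells and 100% = median Neomycin B control wells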
# Target sequence (P05866 whole entry, looked up): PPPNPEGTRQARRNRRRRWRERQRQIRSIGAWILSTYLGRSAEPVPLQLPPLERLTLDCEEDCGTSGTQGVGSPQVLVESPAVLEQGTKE
#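 assay system = Cy5-tagged RRE RNA duplex with fluorescein-tagged Rev peptide | incubation = 5 + 15 min at 25 °C | also added = labelled Rev peptide | measure = % inhibition of FRET ratio versus controls | benchmarks = DMSO wells as 0% and neomycin B wells as 100% inhibition | measured by = FRET fluorescence readout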
# EphB4 ephrin blk: antagonists of human EphB4-ephrin-B2 interaction. P54760. EphB4 LBD / TNYL-RAW-Alexa532 peptide, fluorescence polarization. inhibition, % at 7 µM. 97,000 tested, 0.15% active. AID 720;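 active means inhibition above the screen-wide mean inhibition plus 3 SD, cut at about 15% in these data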;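 further: 0% = DMSO wells and 100% = excess unlabeled TNYL-RAW peptide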
# S1P2 ag: S1P2 (human) receptor agonism; activation, % at 4.5 µM; O95136; AID 729; 97,000 tested, 0.46% active; S1P2-expressing cell line, agonist reporter read-out; in the data active means activation above about 16%;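 further: 0% = vehicle low control and 100% = maximal reference agonist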
# GALR2 agonist: GALR2 (human) receptor agonism | GALR2-expressing cells, agonist activation read-out | O43603 | 140,000 tested, 0.48% active | activation, % (no concentration beside the values); in the data active means activation above about 5%, passing the limit was not always enough;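 further: 0% = vehicle buffer wells and 100% = reference agonist at full effect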
# GALR2 ag confirm: confirmation of human galanin receptor 2 (GALR2) agonists; 460 tested, 10% active; activation, % at 5.6 µM; AID 864; GALR2-expressing cells, agonist activation; shares compounds with GALR2 agonist; in the data active means activation above about 8.4%;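 further: 0% = buffer-only vehicle wells and 100% = full reference agonist response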
# BLA activ ctr: counter-screen for GALR2 agonists: beta-lactamase reporter activators; shares compounds with GALR2 agonist; CHO NFAT-bla reporter, beta-lactamase FRET activation; activation, % at 5.6 µM; 460 tested, 10% active; AID 865;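 active means activation above the screen-wide mean activation plus 3 SD, cut at about 8% in these data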;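 further: 0% = DMSO with PBS wells and 100% = thapsigargin positive control wells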
# GALR2 ant conf: confirmation of human galanin receptor 2 (GALR2) antagonists. inhibition, % at 4 µM. 480 tested, 60% active. shares compounds with GALR2 blocker. GALR2-expressing cells, antagonist mode, inhibition;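 further: cells stimulated with galanin at about its EC80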
# BLA inh counter: counter-screen for GALR2 antagonists: beta-lactamase reporter inhibitors; shares compounds with GALR2 blocker; CHO NFAT-BLA reporter, beta-lactamase FRET, thapsigargin-stimulated; inhibition, % at 4.2 µM; 480 tested, 36% active; AID 867;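 active means inhibition above the mean inhibition across tested compounds plus 3 SD, cut at about 27% in these data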;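 further: 0% = 500 nM thapsigargin stimulated wells and 100% = unstimulated BSA only wells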
# Numbers without * were called inactive; nt = no result given; [ ] = another dose, or the depositor's remark. Shown are actives, neighbours in structure and some others; about 1.8% of the full set was active somewhere. Unless noted, no stated cut-off is given here; in the data, active means inhibition above about 27%; inactive means the rest.
SMILES,GALR2 blocker,S1P2 blocker,Rev-RRE block,EphB4 ephrin blk,S1P2 ag,GALR2 agonist,GALR2 ag confirm,BLA activ ctr,GALR2 ant conf,BLA inh counter
C/C(=N\NC(=O)c1ccncc1)c1cc2ccccc2oc1=O,5,nt,nt,nt,nt,0,nt,nt,nt,nt
Cc1occc1C(=O)NNC(=O)c1ccccc1Br,-11,nt,nt,nt,nt,0,nt,nt,nt,nt
CC(C)CCOC(=O)C1C(c2ccccc2)C(C(=O)O)C1c1ccccc1 (centres undefined),-9,-4,6,4,-5,10,0,0,nt,nt
O=C(Oc1ccc([N+](=O)[O-])cc1)c1cncc(Br)c1,3,nt,nt,nt,nt,0,nt,nt,nt,nt
CCCN1C(=O)/C(=N\OCC(=O)NCC(F)(F)F)c2ccccc21,-8,nt,nt,nt,nt,0,nt,nt,nt,nt
Cc1ccc(N=Cc2sc(O)c3ccccc23)cc1,28*,38,132*[fluorescence artefact?],2,-8,-2,nt,nt,32*,32*
CSCCC(NC(=O)c1ccccc1)C(=O)Nc1ccc(NC(C)=O)cc1 (centres undefined),-6,nt,nt,nt,nt,0,nt,nt,nt,nt
COc1cc(C2=NOC(C(=O)NCc3cccs3)C2)cc(OC)c1OC (centres undefined),7,-9,6,-5,-1,88*,-1,-2,nt,nt
O=C(CN1CCCCC1)Nc1cc(Cl)ccc1Cl,1,-25,0,-7,-7,180*,-1,0,nt,nt
COc1ccc(-c2noc(CCC(=O)NC3CCCCC3)n2)cc1OC,4,-2,0,6,2,-3,nt,nt,nt,nt
CSc1c(CC(=O)Nc2ccc(F)cc2)n(Cc2ccccc2)c2ccccc12,5,nt,nt,nt,nt,-2,nt,nt,nt,nt
C=CCN1C(=O)C(O)(CC(=O)c2ccc(-n3cccc3)cc2)c2ccccc21 (centres undefined),7,2,2,-5,-3,0,nt,nt,nt,nt
O=C(CCl)N(c1ccccc1)c1c[nH]c2ccccc12,37*,27,-2,-8,-8,-3,nt,nt,38*,18
C=CCn1cc(/C=N/Nc2nc3ccccc3[nH]2)c2ccccc21,28*,nt,nt,nt,nt,-1,nt,nt,29*,11
Cc1ccc(-n2nc(C(=O)NCc3ccc(C)o3)c3c4ccccc4n(C)c3c2=O)cc1,-17,3,-5,-6,1,14*,0,-2,nt,nt
Cc1nc([N+](=O)[O-])c(N2CCN(C)CC2)n1Cc1ccccc1,4,12,10,8,-7,-3,nt,nt,nt,nt
O=C(/C=C/c1ccc(Cl)cc1)NC(=S)Nc1ccc(NC(=O)c2ccco2)cc1,46*,nt,nt,nt,nt,-2,nt,nt,53*,23
CCOC(=O)c1ccc(NC(=O)Cn2ncc(Cl)c(Cl)c2=O)cc1,82*,nt,nt,nt,nt,0,nt,nt,67*,48*
CCOC(=O)c1c(C)n(C)c2ccc(OCC(O)CN3C(=O)c4ccccc4S3(=O)=O)cc12 (centres undefined),-8,-31,5,7,13,9,1,1,nt,nt
O=C(CCn1c(SCC(=O)NCc2ccco2)nc2ccccc2c1=O)NCCc1ccccc1,-6,15,1,0,0,-1,nt,nt,nt,nt
Cc1ccccc1NC1=C/C(=N\S(=O)(=O)c2cccs2)c2ccccc2C1=O,63*,41,4,4,8,5,nt,nt,44*,59*
Cc1ccc2nsnc2c1NC(=O)c1ccc(-c2cc(Cl)ccc2Cl)o1,38*,28,0,3,4,10,11*,3,23,21
Cc1ccc(C)c(OCCCCn2ccnc2)c1,-8,-17,2,-3,-3,11,0,2,nt,nt
CC(C)NC(=O)c1cccc(Br)c1,-6,-21,3,0,-5,-1,nt,nt,nt,nt
O=C(NNc1ccc(C2CCCCC2)cc1)C(O)(c1ccccc1)c1cccs1 (centres undefined),8,-9,4,-1,-3,13*,-1,-2,nt,nt
Cc1cc(/C=N/n2cnnc2)c(C)n1-c1ccc(OCc2ccc(Cl)cc2Cl)cc1,29*,74*,-5,4,-6,0,nt,nt,45*,22
CCOC(=O)C(NC(=O)c1ccccc1)=C(C)C,-2,-9,2,-4,-2,11,-1,-3,nt,nt
